An excerpt weighted towards active compounds, which were near 9.3% of everything screened.
Ecoli WT expand: growth inhibitors of wild-type E. coli, primary screen, strain BW25113, expanded library, OD600; AID 710, 2007; OD600 absorbance; growth inhibition, % at 100 µM; actives 0.15% (n = 98,000);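 active means growth inhibition above about 50% at one test dose, limit read from the data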;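 further: growth measured after 20 h incubation at 37 °C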
PostGolgi yeast: phenotypic screen on post-Golgi transport, primary screen; actives 0.9% (n = 98,000); post-Golgi transport phenotypic cell assay; inhibition, % at 10 µM;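 further: yeast cells grown in 1536-well plates; yeast grown about 18 h at 30C before absorbance read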
DAT uptake mod: changed hDAT dopamine uptake under cocaine IC80, either direction, primary screen, cocaine antagonist project, cell-based, LLC-PK1 hDAT, [14C]-dopamine uptake, MLSMR. LLC-PK1 hDAT cells, [14C]-dopamine uptake with cocaine IC80; actives deviate in either direction. B-score at 10 µM. actives 1.3% (n = 110,000). AID 449768, 2010;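 active means Z score or B-score, a plate-position-corrected score, falls beyond the plate's 99.7% confidence bounds, in either direction; inactive means both scores lie inside the 99.7% bounds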;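 further: scored against the spread of the other compound wells on the same plate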
D1 mod: D1 CRE-luciferase signal change, two-sided – cell-based, HEK293 D1, dopamine EC30, D1 allosteric modulator project, primary screen. D(1A) dopamine receptor (Homo sapiens), P21728. dopamine EC30 potentiation; actives deviate in either direction. B-score at 10 µM. actives 5.9% (n = 58,000);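 active means luminescence count or its row- and column-corrected plate score outside the 99.7% band of the plate's sample wells, on either side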
Target sequence (P21728 whole entry, looked up): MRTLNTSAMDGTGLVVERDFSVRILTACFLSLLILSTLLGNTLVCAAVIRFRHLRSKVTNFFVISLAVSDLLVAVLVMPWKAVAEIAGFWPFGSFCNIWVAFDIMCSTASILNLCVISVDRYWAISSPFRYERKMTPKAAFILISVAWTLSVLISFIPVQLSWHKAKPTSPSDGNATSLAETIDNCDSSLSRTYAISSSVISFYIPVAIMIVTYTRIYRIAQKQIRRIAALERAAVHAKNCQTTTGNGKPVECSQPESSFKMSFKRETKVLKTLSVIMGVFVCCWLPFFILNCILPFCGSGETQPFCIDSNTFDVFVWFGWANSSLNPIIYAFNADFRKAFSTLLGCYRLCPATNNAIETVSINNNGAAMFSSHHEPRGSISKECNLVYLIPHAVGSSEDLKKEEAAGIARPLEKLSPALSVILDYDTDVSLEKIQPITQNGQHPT
PostGolgi ctrl: growth inhibition of yeast control strain, primary screen, counter-screen for post-Golgi transport modulator project; efflux-deficient yeast background strain, growth absorbance A615, 16 h; inhibition, % at 10 µM; actives 5% (n = 98,000); AID 738, 2007
Ecoli tolC: growth inhibitors of E. coli tolC mutant, primary screen, strain BW25113 ΔtolC::kan, 384-well | OD615 | growth inhibition, % at 10 µM (by protocol) | actives 2.2% (n = 65,000) | AID 573, 2007;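 active means growth inhibition at or above a cutoff equal to the mean over every tested compound plus 3 SD, cut at about 60% in these data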;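 further: growth measured after 20 h incubation at 37 °C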
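Test system: E. coli BW25113 ΔtolC::kan bacteria | Medium: Kanamycin-containing LB broth (50 µg/mL) | Dosing: One dose of 10 µM final | Times: 20 h incubation with compound, 37 °C | Detection: Optical density read at 615 nm | Read-out basis: Percent growth inhibition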
* hit, by the source's call; . = no result given. Unless noted, no stated cut-off is given here; in the data, active means inhibition above about 30%; inactive means the rest.

SMILES | Ecoli WT expand | PostGolgi yeast | DAT uptake mod | D1 mod | PostGolgi ctrl | Ecoli tolC
COC(=O)CSc1nnc(CNc2ccc(Cl)cc2)n1-c1ccccc1 | 3 | 63* | . | . | 65* | .
O=C(COC(=O)C12CC3CC(CC(C3)C1)C2)NC12CC3CC(CC(C3)C1)C2 | -3 | 13 | 0.64 | . | 33* | .
COc1c2c(nc3occc13)C(CCC(C)(C)O)(OC)C(O)CC2 (configuration not stated) | 0 | 23 | -0.011 | 0.21 | 30* | -18
COc1ccc2nc(C3CCCCC3)c3c(c2c1)CCC3 | . | . | -1.1 | . | . | .
O=c1c2ccccc2nc(-c2ccc(Br)cc2)n1Cc1ccccc1 | -12 | 8 | -0.18 | . | 52* | .
CC(C(=O)Nc1ccc2c(c1)OCCO2)N1CCN(C(=O)c2ccco2)CC1 (configuration not stated) | 1 | 3 | -0.14 | . | 2 | .
Cc1ccc(-c2c(C#N)c(N)nc3c2CCCCC3)cc1 | -10 | 15 | 0.23 | . | 6 | .
CC(C)C1Cc2c(sc3c2c(=O)n(Cc2ccccc2)c2nncn32)CO1 (configuration not stated) | -3 | 2 | 0.16 | . | 43* | 10
COc1cc(Br)cc(CN2CCN(C=O)CC2)c1O | 12 | 4 | -0.74 | 0.1 | 0 | -4
Cn1c(=O)c2c(nc(SCC(=O)OCc3ccccc3)n2C)n(C)c1=O | -4 | 0 | 1.2 | -0.67 | 34* | -13
COc1ccc(S(=O)(=O)Nc2ccc(S(=O)(=O)N3CCCCC3)cc2)cc1 | 1 | 0 | 1.2 | -0.25 | 8 | 74*
COC(=O)c1cc(Br)c(=O)n(-c2cc(C)on2)c1 | -8 | 0 | -2 | -0.18 | 5 | 12
Cc1ccc(N=C2C(=S)N(c3ccc(C)cc3)C(=N)N2/N=C/c2ccc(Cl)cc2)cc1 | . | . | -0.25 | . | . | .
CC(C)(C)C(=O)[C@H]1[C@H](c2ccccc2)[C@@]2(N=C(c3ccccc3)OC2=O)C2c3ccccc3C=NN21 (some centres not stated) | 5 | -10 | -0.36 | . | 37* | .
CC1(C)CC(=O)C2=C(C1)N=c1s/c(=C/c3ccc(F)c(F)c3)c(=O)n1C2c1ccc(F)cc1 (configuration not stated) | 0 | 23 | 0.0015 | . | 31* | .
COCCN1CN=C(Nc2nc3ccccc3s2)NC1 | 11 | 0 | 0.041 | -0.14 | -1 | -16
COc1ccc(Cn2nnnc2C(C(C)C)N2CCc3ccccc32)cc1 (configuration not stated) | -4 | -1 | 0.35 | -0.3 | 28 | 73*
CC(=O)Nc1ccc(OCC(O)CN2CCN(c3ccc(C)c(Cl)c3)CC2)cc1 (configuration not stated) | 10 | 2 | 1 | -2.6* | 10 | 10
COc1cc2c(cc1NC(=O)CSCC(=O)O)oc1ccccc12 | -13 | 2 | -0.075 | . | -2 | 16
CCOC(=O)c1cnc(SCc2cccc(C)c2)nc1N | 1 | 0 | 0.044 | . | 20 | .
Cc1cc(NCCN2CCOCC2)n2nc(C)c(-c3ccccc3)c2n1 | -2 | -1 | -0.32 | -0.43 | -5 | -7
CCCC(=O)N=C1SC2CS(=O)(=O)CC2N1c1ccc(CC)cc1 (configuration not stated) | 6 | -3 | . | -0.75 | -6 | .
Cc1cc(N2CCN(C(c3ccccc3)c3ccccc3)CC2)n2ncnc2n1 | 1 | 3 | 2.5 | -1.3 | 24 | 82*
Cc1cccc(NC(=O)c2cnc3ccccn3c2=O)c1 | -10 | 4 | -0.12 | -4.3* | 8 | -5
O=C(NCC1CCCO1)C1CCN(C(=O)c2ccc(Br)cc2)CC1 (configuration not stated) | -4 | 9 | 0.12 | -0.45 | 5 | -8
SMILES | Ecoli WT expand | PostGolgi yeast | DAT uptake mod | D1 mod | PostGolgi ctrl | Ecoli tolC
O=C(CNS(=O)(=O)c1cccc2nsnc12)NCc1ccc(Cl)cc1 | 6 | -3 | 1.4 | -0.62 | -4 | 9
O=C(NCc1ccco1)c1ccc(Cn2c(=O)c3sccc3n(Cc3cccc(F)c3)c2=O)cc1 | -18 | -6 | -0.48 | . | 38* | .
Cc1ccc(N(CC(O)Cn2c3ccccc3c3ccccc32)S(C)(=O)=O)c(C)c1 (configuration not stated) | -1 | -6 | 0.018 | . | 51* | .
O=C(COc1ccc(Cl)cc1Cl)NNC(=S)Nc1ccc(F)cc1 | 5 | 4 | -0.68 | . | 38* | .
CCCCS(=O)(=O)/C=C\C=C/S(=O)(=O)CCCC | 31 | 94* | . | -2.4* | 27 | 11
O=C(CCCc1cccs1)N1CCN(S(=O)(=O)c2ccccc2Br)CC1 | -18 | -13 | . | -0.036 | 14 | 18
Brc1ccccc1-c1nnc2sc(Cc3ccccc3)nn12 | -1 | 9 | 1.1 | 1.7 | 25 | 45
Cc1ccc2c(c1)cc(CN(Cc1ccc3c(c1)OCO3)S(=O)(=O)c1ccccc1)c1nnnn12 | -17 | 7 | 0.28 | . | 11 | 21
Cc1cc(C)cc(SCc2noc(C(=O)NCCC(C)C)c2C(=O)NCCC(C)C)c1 | . | . | -0.3 | . | . | .
COC(=O)c1cc2cc(NS(=O)(=O)c3ccc(C)cc3)ccc2s1 | -5 | -11 | -0.47 | . | 52* | .
CCN(CC)C(=O)CCc1nc2sc3c(c2c(=O)[nH]1)CCCC3 | -10 | 0 | -0.24 | . | 3 | .
COCC(=O)Nc1cccc2ccccc12 | 10 | 4 | 0.14 | -0.082 | 6 | -10
CS(=O)(=O)NCCC1=CCCCC1 | 5 | -1 | 1.4 | -0.00053 | 8 | 6
Cc1cc(C)c(NC(=O)CSc2nnc(Cc3cccn3C)n2-c2ccc(F)cc2)c(C)c1 | 8 | -5 | 1.2 | -0.16 | 6 | 15
CC(=O)Nc1ccc2oc(-c3ccccc3Br)nc2c1 | -2 | -1 | . | -2.8* | 11 | 0
O=C(c1cccs1)N(Cc1nc2sc3c(c2c(=O)[nH]1)CCCC3)C1CCCC1 | -9 | 9 | 1.6 | 0.39 | 11 | 90*
CC(=O)NC(CCS(C)(=O)=O)C(=O)Nc1ccc(Oc2ccccc2)cc1 (configuration not stated) | -2 | 6 | 0.49 | -0.057 | 5 | -5
CCn1c(C(=O)N2CCC(C(=O)NCCCSC3CCCCC3)CC2)cc2sccc21 | -27 | -1 | 1.3 | -1.2 | 20 | 84*
Cc1[nH]nc(N=CC2=C(O)CC(C)(C)CC2=O)c1-c1ccc(Cl)cc1 | 12 | 79* | 0.62 | 0.27 | 23 | 15
CCOC(=O)[C@H](CCc1ccccc1)N[C@@H](C)C(=O)N1[C@H](C(=O)O)C[C@@H]2CCC[C@@H]21 | . | . | 0.39 | . | . | .
CC(C)CC(COCc1ccc(Cl)cc1)N1CCN(C(=O)c2ccc(Cl)cc2Cl)CCC1=O (configuration not stated) | . | . | 0.27 | . | . | .
Cc1nc(NC(=O)c2ccccc2)sc1-c1csc(NCc2ccccc2)n1 | -31 | 67* | 0.87 | . | 15 | .
CCCCC(CC)CN1C(=O)/C(=C/c2ccncc2)SC1=S (configuration not stated) | 3 | 13 | -0.17 | . | 32* | .
Cc1ccc(-c2nnc3c4ccccc4c(C)nn23)cc1S(=O)(=O)N1CCN(C)CC1 | . | . | . | 9.9* | . | -23
Clc1ccccc1C(c1ccccc1)(c1ccccc1)n1ccnc1 | . | . | 0.62 | . | . | .
O=C(Nc1ccncc1)C1COc2ccccc2O1 (configuration not stated) | 9 | -8 | -1.5 | -0.03 | -8 | 2

Assay outcomes as filed in PubChem BioAssay.
